Assay results from PMC11986672 (RSC Medicinal Chemistry, 2025).
“And” between values parts separate entries of the source, which are not always exact repeats. Equal values may be shown once. Where a name gives a salt, the structure may show the parent alone. Read-outs that look alike come from different tables or passages of the source.

Columns and labels:
[1] = test system: noncancerous human endometrial stromal (MAD11) cells; test: MTT cytotoxicity assay, MAD11; format: cell-based; conditions: MAD11, 48 h, read-out: MAD11 IC50
How it was run: (§1)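 HEC1A (5000/well) and MAD11 (2500/well) cells were seeded and held overnight at 37 °C. Test compound was reconstituted in DMSO and serially diluted in medium to final 160, 80, 40, 20, 10, 5, 2.5 and 1.25 μM, in triplicate, with matched DMSO in all wells. After 48 h, MTT was added for 3 h, formazan solubilised (4 mM HCl, 0.1% NP-40, isopropanol) and absorbance read at 590/620 nm. IC50 was taken against vehicle controls; selectivity = MAD11 IC50 / HEC1A IC50.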

[2] = test system: human endometrial cancer (HEC1A) cells; test: MTT cytotoxicity assay, HEC1A; format: cell-based; conditions: for IC50: 48 h; for times more potent than BH10: HEC1A IC50 compared with BH10; for Selectivity ratio: IC50 MAD11 divided by IC50 HEC1A
How it was run: as §1

[3] = Homo sapiens, HEC-1-A, read-out: HEC1A IC50, MTT cell viability, 48 h, n = 3 biological repeats
[4] = read-out: HEC1A IC50, MTT cell viability, n = 3 biological repeats

`CC1=C(NCCN2CCOCC2)C(=O)c2ccccc2C1=O` [Compound 11, 2-Methyl-3-((2-(4-morpholinyl)ethyl)amino)-[1,4]-naphthoquinone] was tested, and the IC50 [1] was greater than 40 µM and the IC50 [2, 3] was greater than 40 µM.
For `O=C1C(Cl)=C(NCCN2CCCCCC2)C(=O)c2ccccc21` [Compound 15, 2-((2-(Azepan-1-yl)ethyl)amino)-3-chloro-[1,4]-naphthoquinone], the IC50 [1] was 2.38 µM, the “times more potent than BH10” value [2] was roughly 8 times and the IC50 [2, 3] was 1.29 µM. For the same molecule, the Selectivity ratio [2] was 1.84.
Work on `O=C1C(Cl)=C(NCCCN2CCOCC2)C(=O)c2ccccc21` [Compound 20, 2-Chloro-3-((3-morpholinopropyl)amino)naphthalene-1,4-dione] yielded an IC50 [1] of 21.9 µM, an IC50 [2, 3] of 6.41 µM and a Selectivity ratio [2] of 3.42.
`CCOC(=O)CNC1=C(Cl)C(=O)c2ccccc2C1=O` [Compound 25, Ethyl (3-chloro-1,4-dioxo-1,4-dihydronaphthalen-2-yl)glycinate] was tested, and the IC50 [1] was 20.1 µM, the IC50 [2, 3] was 20 µM and the Selectivity ratio [2] was 1.00.
With `O=C(Cc1ccccc1)NC1=C(NCCCN2CCCCC2)C(=O)c2ccccc2C1=O` [Compound 50, N-(1,4-Dioxo-3-((3-(piperidin-1-yl)propyl)amino)-1,4-dihydronaphthalen-2-yl)-2-phenylacetamide] the IC50 [1] was 39 µM, the IC50 [2, 3] was 8.8 µM and the Selectivity ratio [2] was 4.4 and 4.43.
`COC(=O)[C@H](Cc1ccccc1)NC1=C(Cl)C(=O)c2ccccc2C1=O` [Compound 27, Methyl (3-chloro-1,4-dioxo-1,4-dihydronaphthalen-2-yl)-L-phenylalaninate] was tested, and the IC50 [1] was greater than 40 µM and the IC50 [2, 3] was greater than 40 µM.
For `O=C1C(Cl)=C(NCCc2c[nH]c3ccccc23)C(=O)c2ccccc21` [Compound 19, 2-((2-(1H-Indol-3-yl)ethyl)amino)-3-chloronaphthalene-1,4-dione], the IC50 [1] was 40.3 µM, the IC50 [2, 3] was 18.6 µM and the Selectivity ratio [2] was 2.24.
Work on `C#CCNC1=C(Cl)C(=O)c2ccccc2C1=O` [Compound 24, 2-Chloro-3-(prop-2-yn-1-ylamino)naphthalene-1,4-dione] yielded an IC50 [1] of 22.4 µM, an IC50 [2, 3] of 21.9 µM and a Selectivity ratio [2] of 1.02.
In the case of `O=C1C(Cl)=C(NCCN2CCCC2)C(=O)c2ccccc21` [Compound 13, 2-Chloro-3-((2-(1-pyrrolidinyl)ethyl)amino)-[1,4]-naphthoquinone], the IC50 [1] is reported as 2.38 µM, the “times more potent than BH10” value [2] is reported as roughly 8 times and the IC50 [2, 3] is reported as 1.29 µM. The Selectivity ratio [2] was 1.84.
In the case of `CCCCC(=O)NC1=C(NCCCN2CCCCC2)C(=O)c2ccccc2C1=O` [Compound 42, N-(1,4-Dioxo-3-((3-(piperidin-1-yl)propyl)amino)-1,4-dihydronaphthalen-2-yl)pentanamide], the IC50 [1] is reported as greater than 40 µM and the IC50 [2, 3] is reported as 15 µM.
For `O=C(O)c1ccc(-n2cc(CNC3=C(Cl)C(=O)c4ccccc4C3=O)nn2)cc1` [Compound 32, 4-(4-(((3-Chloro-1,4-dioxo-1,4-dihydronaphthalen-2-yl)amino)methyl)-1H-1,2,3-triazol-1-yl)benzoic acid], the IC50 [1] was greater than 40 µM and the IC50 [2, 3] was greater than 40 µM.
`CN(C)CCNC1=C(Cl)C(=O)c2ccccc2C1=O` [Compound 12, 2-Chloro-3-((2-(dimethylamino)ethyl)amino)-[1,4]-naphthoquinone] showed an IC50 [1] of 2.87 µM, an IC50 [2, 3] of 1.57 µM and a Selectivity ratio [2] of 1.83.
In the case of `O=C1C(Cl)=C(NCCN2CCN(C3=C(Cl)C(=O)c4ccccc4C3=O)CC2)C(=O)c2ccccc21` [Compound 18, 2-Chloro-3-(4-(2-((3-chloro-1,4-dioxo-1,4-dihydronaphthalen-2-yl)amino)ethyl)piperazin-1-yl)-[1,4]-naphthoquinone], the IC50 [1] is reported as 3.4 µM, the “times more potent than BH10” value [2] is reported as 3.5 times and the IC50 [2, 3] is reported as 2.91 µM. The Selectivity ratio [2] was 1.17.
Molecule `CN(C)CCCNC1=C(Cl)C(=O)c2ccccc2C1=O` [Compound 22, 2-Chloro-3-((3-(dimethylamino)propyl)amino)naphthalene-1,4-dione] has an IC50 [1] of 5.27 µM, an IC50 [2, 3] of 2.36 µM and a Selectivity ratio [2] of 2.23.
In the case of `O=C1C(Br)=C(NCCCN2CCCCC2)C(=O)c2ccccc21` [Compound 10, 2-Bromo-3-((3-(piperidin-1-yl)propyl)amino)-[1,4]-naphthoquinone], the IC50 [1] is reported as 3.27 µM, the IC50 [2, 3] is reported as 1.24 µM and the Selectivity ratio [2] is reported as 2.64.
`O=C1C(Cl)=C(NCc2cn(-c3ccccc3)nn2)C(=O)c2ccccc21` [Compound 31, 2-Chloro-3-(((1-phenyl-1H-1,2,3-triazol-4-yl)methyl)amino)naphthalene-1,4-dione] was tested, and the IC50 [1] was 34 µM, the IC50 [2, 3] was 19.5 µM and the Selectivity ratio [2] was 1.74.
With `CCc1nc2c(n1CCCN1CCCCC1)C(=O)c1ccccc1C2=O` [Compound 45, 2-Ethyl-1-(3-(piperidin-1-yl)propyl)-1H-naphtho[2,3-d]imidazole-4,9-dione] the IC50 [1] was 35 µM, the IC50 [2, 3] was 12 µM and the Selectivity ratio [2] was 2.92.
With `CCC(=O)NC1=C(NCCCN2CCCCC2)C(=O)c2ccccc2C1=O` [Compound 40, N-(1,4-Dioxo-3-((3-(piperidin-1-yl)propyl)amino)-1,4-dihydronaphthalen-2-yl)propionamide] the IC50 [1] was 38.2 µM, the IC50 [2, 3] was 14 µM and the Selectivity ratio [2] was 2.70. For the same molecule, the IC50 [2, 4] was 14.1 µM.
With `O=C1C(Br)=C(NCCCN2CCOCC2)C(=O)c2ccccc21` [Compound 9, 2-Bromo-3-((3-morpholinopropyl)amino)-[1,4]-naphthoquinone] the IC50 [1] was 12.1 µM, the IC50 [2, 3] was 4.16 µM and the Selectivity ratio [2] was 2.90.
With `CCOC(=O)c1ccc(-n2cc(CNC3=C(Cl)C(=O)c4ccccc4C3=O)nn2)cc1` [Compound 33, Ethyl 4-(4-(((3-chloro-1,4-dioxo-1,4-dihydronaphthalen-2-yl)amino)methyl)-1H-1,2,3-triazol-1-yl)benzoate] the IC50 [1] was 21.3 µM, the IC50 [2, 3] was 11.1 µM and the Selectivity ratio [2] was 1.92.
`CCCCNC1=C(Cl)C(=O)c2ccccc2C1=O` [Compound 23, 2-(Butylamino)-3-chloro-[1,4]-naphthoquinone] showed an IC50 [1] greater than 40 µM, an IC50 [2, 3] of 32 µM and a Selectivity ratio [2] greater than 1.25.
For `O=C1C=C(NCCCN2CCCCC2)C(=O)c2ccccc21` [Compound 7, 2-((3-(Piperidin-1-yl)propyl)amino)-[1,4]-naphthoquinone], the IC50 [1] was greater than 40 µM, the IC50 [2, 3] was 17.2 µM and the Selectivity ratio [2] was greater than 2.32.
Molecule `CCCc1nc2c(n1CCCN1CCCCC1)C(=O)c1ccccc1C2=O` [Compound 46, 1-(3-(Piperidin-1-yl)propyl)-2-propyl-1H-naphtho[2,3-d]imidazole-4,9-dione] has an IC50 [1] greater than 40 µM and an IC50 [2, 3] of 19 µM.
Molecule `CC(=O)NC1=C(NCCCN2CCCCC2)C(=O)c2ccccc2C1=O` [Compound 39, N-(1,4-Dioxo-3-((3-(piperidin-1-yl)propyl)amino)-1,4-dihydronaphthalen-2-yl)acetamide] has an IC50 [1] greater than 40 µM, an IC50 [2, 3] of 26 µM and an IC50 [2, 4] of 26 µM.
`COC(=O)[C@H](Cc1c[nH]c2ccccc12)NC1=C(Cl)C(=O)c2ccccc2C1=O` [Compound 26, Methyl (3-chloro-1,4-dioxo-1,4-dihydronaphthalen-2-yl)-L-tryptophanate] was tested, and the IC50 [1] was greater than 40 µM and the IC50 [2, 3] was greater than 40 µM.
Work on `CCCC(=O)NC1=C(NCCCN2CCCCC2)C(=O)c2ccccc2C1=O` [Compound 41, N-(1,4-Dioxo-3-((3-(piperidin-1-yl)propyl)amino)-1,4-dihydronaphthalen-2-yl)butyramide] yielded an IC50 [1] greater than 40 µM and an IC50 [2, 3] of 15 µM.
In the case of `COC(=O)[C@H](CCCCN)NC1=C(Cl)C(=O)c2ccccc2C1=O` [Compound 30, Methyl (3-chloro-1,4-dioxo-1,4-dihydronaphthalen-2-yl)-L-lysinate], the IC50 [1] is reported as greater than 40 µM and the IC50 [2, 3] is reported as 38 µM.
For `CCCCc1nc2c(n1CCCN1CCCCC1)C(=O)c1ccccc1C2=O` [Compound 47, 2-Butyl-1-(3-(piperidin-1-yl)propyl)-1H-naphtho[2,3-d]imidazole-4,9-dione], the IC50 [1] was 24 µM, the IC50 [2, 3] was 14 µM and the Selectivity ratio [2] was 1.80.
`O=C1C=C(NCCCN2CCOCC2)C(=O)c2ccccc21` [Compound 6, 2-((3-Morpholinopropyl)amino)-[1,4]-naphthoquinone] gave an IC50 [1] greater than 40 µM and an IC50 [2, 3] greater than 40 µM.
Work on `Cc1nc2c(n1CCN1CCOCC1)C(=O)c1ccccc1C2=O` [Compound 48, 2-Methyl-1-(2-morpholinoethyl)-1H-naphtho[2,3-d]imidazole-4,9-dione] yielded an IC50 [1] greater than 40 µM and an IC50 [2, 3] greater than 40 µM.
In the case of `O=C1C(Cl)=C(NCCN2CCNCC2)C(=O)c2ccccc21` [Compound 29, 2-Chloro-3-((2-(1-piperazinyl)ethyl)amino)-[1,4]-naphthoquinone salt], the IC50 [1] is reported as 11.5 µM, the “times more potent than BH10” value [2] is reported as 2.2 times and the IC50 [2, 3] is reported as 4.68 µM. For the same molecule, the Selectivity ratio [2] was 2.45.
`O=C1C(Br)=C(NCCN2CCOCC2)C(=O)c2ccccc21` [Compound 8, 2-Bromo-3-((2-(4-morpholinyl)ethyl)amino)-[1,4]-naphthoquinone] gave an IC50 [1] of 20.5 µM, an IC50 [2, 3] of 9.55 µM and a Selectivity ratio [2] of 2.15.
Work on `O=C1C(Cl)=C(NCCCl)C(=O)c2ccccc21` [Compound 16, 2-Chloro-3-((2-chloroethyl)amino)-[1,4]-naphthoquinone] yielded an IC50 [1] of 12.1 µM, an IC50 ([2]; Homo sapiens, HEC-1-A, read-out: HEC1A IC50) of 5.65 µM and a Selectivity ratio [2] of 2.14.
`O=C1C=C(NCCN2CCOCC2)C(=O)c2ccccc21` [Compound 5, 2-((2-Morpholinoethyl)amino)naphthalene-1,4-dione] was tested, and the IC50 [1] was greater than 40 µM and the IC50 [2, 3] was greater than 40 µM.
`CC(=O)NC1=C(NCCN2CCOCC2)C(=O)c2ccccc2C1=O` [Compound 43, N-(3-((2-Morpholinoethyl)amino)-1,4-dioxo-1,4-dihydronaphthalen-2-yl)acetamide] showed an IC50 [1] greater than 40 µM and an IC50 [2, 3] greater than 40 µM.
